Source: PubChem (several laboratories)
Rows were chosen to be rich in hits. Some 1.5% of all compounds tested hit in one or more screens of this group.
RanGTP-Imp inh – inhibitors of RanGTP-importin-beta interaction, primary screen, biochemical, FRET, CFP-Ran, YFP-importin-beta, homogeneous; Ran GTPase (GTP-bound) - importin-beta complex; cell-free CFP-Ran/YFP-importin-beta FRET ratio; inhibition, % (no concentration beside the values); hit rate 1.1% among 300,000;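 active = more than half of the replicate wells show a fall in the fluorescence ratio signal beyond about 16%, limit read from the data, passing the limit was not always enough; inconclusive = exactly half of the replicate wells pass the set limit; inactive = fewer than half of replicates pass the limit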;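 note: 0% = DMSO wells and 100% = Ran loaded with GDP instead of GTP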
Hck-Nef inh – inhibitors of Nef-activated human Hck kinase, primary screen, biochemical, Z-Lyte FRET, 384-well, Hck-YEEI | inhibition, % at 20 µM | Tyrosine-protein kinase HCK (Homo sapiens), P08631 | Recombinant Hck-YEEI plus Nef, Z-Lyte FRET kinase assay | hit rate 0.68% among 220,000;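 active = Hck-Nef kinase inhibition above about 50%, limit read from the data; inactive = inhibition below that limit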;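 note: 0% = DMSO with Hck plus Nef and 100% = Hck alone without Nef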
Target sequence (P08631 whole entry, looked up): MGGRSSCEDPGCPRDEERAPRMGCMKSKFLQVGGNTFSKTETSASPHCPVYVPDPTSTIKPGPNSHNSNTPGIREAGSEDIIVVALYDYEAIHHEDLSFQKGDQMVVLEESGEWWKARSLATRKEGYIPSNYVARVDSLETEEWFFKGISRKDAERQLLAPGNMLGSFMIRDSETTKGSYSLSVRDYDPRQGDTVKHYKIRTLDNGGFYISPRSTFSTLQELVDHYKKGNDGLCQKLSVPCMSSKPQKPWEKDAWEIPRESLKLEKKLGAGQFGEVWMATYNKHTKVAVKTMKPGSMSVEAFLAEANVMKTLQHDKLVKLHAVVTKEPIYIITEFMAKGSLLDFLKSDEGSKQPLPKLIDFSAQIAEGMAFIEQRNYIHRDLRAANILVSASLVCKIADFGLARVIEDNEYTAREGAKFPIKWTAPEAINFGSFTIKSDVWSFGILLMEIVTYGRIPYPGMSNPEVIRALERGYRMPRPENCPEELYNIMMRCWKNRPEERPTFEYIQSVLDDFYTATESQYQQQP
Runt-SMMHC FRET – inhibitors of RUNX1 Runt–CBFb-SMMHC binding, primary screen, biochemical, FRET, Cerulean-Runt, Venus-CBFb-SMMHC, uHTS | hit rate 0.74% among 220,000 | AID 1434, 2008 | inhibition, % at 20 µM | Runt-related transcription factor 1 (Homo sapiens) + Core-binding factor subunit beta … | Cerulean-Runt/Venus-CBFb-SMMHC FRET ratio 530/480, 1 h;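 active = mean inhibition across duplicate retests at 20 µM reaching about 50%, limit read from the data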;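 note: 0% = DMSO wells and 100% = wells with excess untagged CBFb-SMMHC; inhibitors lower the FRET ratio by blocking Runt binding to CBFb-SMMHC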
Runt-CBFb FRET – inhibitors of RUNX1 Runt–CBFb binding, primary screen, biochemical, FRET, Cerulean-Runt, Venus-CBFb, uHTS | inhibition, % at 20 µM | hit rate 0.46% among 220,000 | Cerulean-Runt/Venus-CBFb FRET ratio 530/480, 1 h | AID 1496, 2009 | Runt-related transcription factor 1 (Homo sapiens) + Core-binding factor subunit beta …;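 active = inhibition over about 50% at 20 µM in the single-dose screen, limit read from the data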;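 note: 0% = DMSO wells and 100% = excess unlabeled CBFb competitor control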
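test system = Cerulean-Runt domain fusion protein, energy donor | probe or stimulus = Venus-CBFb binding partner, 100 nM | incubation = two 1 h room-temperature incubations shielded from light | detection = fluorescence energy transfer, 422 nm excitation, 530/480 nm emission | measure = loss of energy transfer signal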
CaV13 FRET inh – Disruptors of the CACNA1D IQ motif to Ca2+-dependent inactivation inhibitor domain association, primary screening, Förster resonance energy transfer in intact living …. hit rate 0.098% among 340,000. inhibition, % at 12.3 µM. HEK cells, CFP/YFP FRET ICDI-IQ, plate reader, 10 min; percent FRET-ratio fall versus neutral wells. AID 743397;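 active = mean replicate inhibition of at least 30% and at least 1% of replicates passing that level; inconclusive = only one of the two criteria is met; inactive = neither criterion is met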;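 note: 0% = median of the neutral control wells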
Numbers without * were called inactive; ? = inconclusive; / = no result shown; + = active, no number.

SMILES | RanGTP-Imp inh | Hck-Nef inh | Runt-SMMHC FRET | Runt-CBFb FRET | CaV13 FRET inh
COc1ccc(/C=C2\Oc3cc(OC(=O)N4CCOCC4)ccc3C2=O)cc1 | 22* | -4 | -1 | -18 | -4
CN(C)CCCNC(=S)NCCNc1nc2cc3c(cc2cc1C#N)OCO3 | 72* | 51* | 113* | 84* | 27
COc1ccc(CCC(=O)OCc2csc(CC(=O)Nc3ccc(C)cc3)n2)cc1OC | / | / | / | / | -17
COC(=O)[C@@H](NS(=O)(=O)c1ccc(F)cc1Br)C(C)C | / | / | / | / | -5
Cc1cc(C)c2cccc(N)c2n1 | 4 | 27 | -2 | 2 | -1
N#C/C(=C\c1ccc(OCc2ccc(Br)cc2)cc1)C(=O)Nc1cccc(C(=O)O)c1 | 4 | / | / | / | -22
Cc1ccc(/C=N/N=C/c2ccc(C)s2)s1 | 4 | 1 | -2 | -1 | -4
CCN(c1ccccc1)S(=O)(=O)c1ccc(OC)c(NC(=O)CN(C)C)c1 | 2 | -1 | 4 | 0 | +
O=C(Nc1ccc2c(c1)OCO2)c1cc(C2CCCCN2C(=O)OCCF)on1 (stereo unspecified) | / | / | / | / | -5
CN(Cc1ccccc1F)Cc1cc(=O)oc2cc(O)c(Cl)cc12 | 67* | / | / | / | -5
O=C(Nc1cccc(O)c1)N1CCOCC1 | -2 | 9 | 9 | 2 | /
CN(C)CCCN(Cc1ccccc1)C(=S)Nc1ccc(OC(F)F)cc1 | 18* | 0 | 3 | -1 | -5
C=CCC(C(=O)OC)(C(=O)OC)c1ccc([N+](=O)[O-])cn1 | 2 | 1 | -3 | -3 | -3
COc1ccc(CCNC(=O)c2cc(-c3ccncc3)nc3c(Cl)cccc23)cc1OC | 4 | 0 | 4 | -8 | -6
Cn1nc(-c2ccc(Cl)cc2)c2cc(C(=O)NCCCN3CCOCC3)sc21 | 4 | 1 | -3 | 2 | /
O=c1[nH]c(/C=C/c2ccc([N+](=O)[O-])cc2)c([N+](=O)[O-])c(=O)[nH]1 | ? | / | / | / | 7
CCOC(=O)C1(Cc2ccccc2C(F)(F)F)CCN(C2CCC2)CC1 | 1 | 1 | -6 | -2 | -5
Cc1ccc(N2NC(=O)/C(=C/c3ccc(-c4ccc(Cl)c(C(=O)O)c4)o3)C2=O)cc1 | -1 | 25 | 0 | 6 | -5
CN1CCN(NC(=O)c2cc(-c3ccc(Br)s3)nc3ccccc23)CC1 | ? | / | / | / | -2
O=C(NOC(=O)c1ccccc1)c1ccccc1 | 12 | -13 | -2 | 1 | -19
CCOc1ccc(N(CC(=O)NCc2ccco2)C(=O)CCC(=O)Nc2nccs2)cc1 | ? | / | / | / | -5
Cc1cc(=O)oc(C)c1C(=O)O | 6 | 1 | 0 | 2 | -9
COc1ccc(CCNC(=O)c2cc(-c3ccccn3)nc3c(Cl)cccc23)cc1OC | 24* | 24 | 0 | -1 | -1
c1ccc(C(c2c[nH]c3ccccc23)c2c[nH]c3ccccc23)nc1 | 52* | 2 | 3 | 0 | /
CC(=O)c1ccc2c(c1)c(C#N)c1ccccc1[n+]2[O-] | 68* | / | / | / | -13
SMILES | RanGTP-Imp inh | Hck-Nef inh | Runt-SMMHC FRET | Runt-CBFb FRET | CaV13 FRET inh
Nc1n[nH]c2cc(=O)n(-c3ccc(Cl)cc3)nc12 | 77* | 7 | 54* | 18 | 8
Fc1ccc2nc(-c3ccc(CN4CCC5(CC4)CNc4ccccc45)cc3)c(-c3ccccc3)nc2c1 | / | / | / | / | -8
O=C1/C(=C\c2ccco2)SC(=S)N1c1ccc(O)cc1 | -2 | 72* | 11 | 22 | -5
CCCSc1nc2sc3c(c2c(=O)[nH]1)CCN(Cc1ccccc1)C3 | -16 | 10 | -120 | -48 | /
CN(C)S(=O)(=O)N1CCN(S(=O)(=O)N2CCOCC2)CC1 | 0 | 57* | 0 | 2 | -3
CC1CCN(Cc2cc(=O)oc3cc(O)c(Cl)cc23)CC1 | 118* | / | / | / | 5
Cc1c(-c2cccc(Cl)c2)nc2ccccc2c1C(=O)OC/C(O)=C(\C#N)c1nc2ccccc2[nH]1 | 0 | 32 | 54* | 23 | 5
CC(=O)Nc1ccc(OCCC[n+]2ccccc2)cc1 | 17* | 16 | -2 | -1 | -5
Cn1c(/C(C#N)=C/c2ccc(O)cc2)nc2ccccc21 | 28* | -17 | -3 | 13 | -3
CN1C(N)=NC(=O)/C1=C/c1ccccc1F | 31* | 26 | 17 | -2 | -8
CN1C(=O)N(C)c2ccc(C=O)c3cccc1c23 | -6 | -5 | 92* | 59* | -6
CC(C)c1ccc(CNc2ccc(N3CCOCC3)cc2)cc1 | -3 | 2 | 0 | 5 | /
CC(=Nc1ccc(C)cc1C)c1sc2ccccc2c1O | 42* | 14 | -26 | -17 | 7
COc1ccc(OC)c(C2C3CN(C(C)C)CC=C3C(C#N)=C(N)C2(C#N)C#N)c1 (stereo unspecified) | 31* | 38 | 79* | 42 | -4
COc1ccc(Cl)c(-c2cc(C(=O)NCc3ccco3)[nH]n2)c1 | / | / | / | / | -4
COCCN(C(=O)CN1CCc2ccccc21)c1c(N)n(Cc2ccccc2)c(=O)[nH]c1=O | / | / | / | / | -6
Cc1cc(=O)oc2cc(OC(=O)c3cncc(Br)c3)ccc12 | 1 | 69* | 59* | 33 | 45*
Cc1c(C(=O)NCc2cccc([N+](=O)[O-])c2)sc(=O)n1Cc1cccc(F)c1 | / | / | / | / | 63*
COC(=O)c1cc2c(=O)n3ccccc3nc2n(C(C)C)c1=N | / | + | / | / | /
CC1CN(Cc2cc(=O)oc3cc(O)c(Cl)cc23)CC(C)O1 (stereo unspecified) | 61* | / | / | / | -3
CCOC(=O)N1CCC(Nc2c(Nc3ccc(C)c(C)c3)c(=O)c2=O)CC1 | 2 | 0 | -3 | 0 | -7
